Assay results from ChEMBL document CHEMBL4007402 (J Med Chem, 2017).
pIC50: −log10 of the molar value.

What was measured:
[1] = Growth inhibition of mouse BAF3 cells after 72 hrs by CellTiter-Glo or CCK-8 assay; type: cell-based
In short: (§1)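 Isogenic murine BaF3 cells transformed with TEL-fused kinases, whose proliferation depends on the fused kinase, were used. Parental BaF3 cells served as the general selectivity counter-screen. The anti-proliferative read-out was reported as GI50.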

[2] = biological target: Mast/stem cell growth factor receptor Kit (Homo sapiens) (UniProt P10721); test: Inhibition of recombinant TEL-fused c-KIT (unknown origin) expressed in mouse BAF3 cells assessed as growth inhibition after 72 hrs by CellTiter-Glo or CCK-8 assay; type: cell-based; in short: as §1
Mast/stem cell growth factor receptor Kit (Homo sapiens), sequence (P10721 whole entry, the tested form may be a part): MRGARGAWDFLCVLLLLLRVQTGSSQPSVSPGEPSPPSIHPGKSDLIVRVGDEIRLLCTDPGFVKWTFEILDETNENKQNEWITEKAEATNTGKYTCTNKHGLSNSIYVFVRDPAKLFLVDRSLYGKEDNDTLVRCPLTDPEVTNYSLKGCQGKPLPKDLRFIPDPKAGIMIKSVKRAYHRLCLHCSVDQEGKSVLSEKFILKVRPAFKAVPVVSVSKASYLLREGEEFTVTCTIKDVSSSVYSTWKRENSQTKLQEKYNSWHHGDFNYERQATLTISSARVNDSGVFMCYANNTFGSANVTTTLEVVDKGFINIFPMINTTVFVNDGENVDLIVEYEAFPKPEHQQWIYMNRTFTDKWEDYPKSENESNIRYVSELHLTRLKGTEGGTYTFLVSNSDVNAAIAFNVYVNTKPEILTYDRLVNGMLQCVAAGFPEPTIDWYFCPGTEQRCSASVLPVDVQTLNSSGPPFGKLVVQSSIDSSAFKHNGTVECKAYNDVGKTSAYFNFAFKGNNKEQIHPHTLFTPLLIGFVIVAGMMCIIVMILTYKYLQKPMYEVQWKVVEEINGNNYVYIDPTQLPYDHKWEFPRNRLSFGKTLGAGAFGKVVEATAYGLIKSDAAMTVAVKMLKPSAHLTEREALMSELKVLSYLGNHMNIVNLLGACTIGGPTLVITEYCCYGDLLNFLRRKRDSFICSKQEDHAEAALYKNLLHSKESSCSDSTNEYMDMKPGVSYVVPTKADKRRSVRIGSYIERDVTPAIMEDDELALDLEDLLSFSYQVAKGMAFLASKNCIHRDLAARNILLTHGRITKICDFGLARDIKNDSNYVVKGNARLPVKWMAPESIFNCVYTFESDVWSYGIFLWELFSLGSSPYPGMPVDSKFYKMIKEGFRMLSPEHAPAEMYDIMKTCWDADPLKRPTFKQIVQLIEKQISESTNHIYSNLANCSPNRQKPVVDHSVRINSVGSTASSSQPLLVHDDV

[3] = biological target: Tyrosine-protein kinase ABL1 (Homo sapiens) (UniProt P00519); test: Inhibition of recombinant TEL-fused ABL (unknown origin) expressed in mouse BAF3 cells assessed as growth inhibition after 72 hrs by CellTiter-Glo or CCK-8 assay; type: cell-based; in short: as §1
Tyrosine-protein kinase ABL1 (Homo sapiens), sequence (P00519 whole entry, the tested form may be a part): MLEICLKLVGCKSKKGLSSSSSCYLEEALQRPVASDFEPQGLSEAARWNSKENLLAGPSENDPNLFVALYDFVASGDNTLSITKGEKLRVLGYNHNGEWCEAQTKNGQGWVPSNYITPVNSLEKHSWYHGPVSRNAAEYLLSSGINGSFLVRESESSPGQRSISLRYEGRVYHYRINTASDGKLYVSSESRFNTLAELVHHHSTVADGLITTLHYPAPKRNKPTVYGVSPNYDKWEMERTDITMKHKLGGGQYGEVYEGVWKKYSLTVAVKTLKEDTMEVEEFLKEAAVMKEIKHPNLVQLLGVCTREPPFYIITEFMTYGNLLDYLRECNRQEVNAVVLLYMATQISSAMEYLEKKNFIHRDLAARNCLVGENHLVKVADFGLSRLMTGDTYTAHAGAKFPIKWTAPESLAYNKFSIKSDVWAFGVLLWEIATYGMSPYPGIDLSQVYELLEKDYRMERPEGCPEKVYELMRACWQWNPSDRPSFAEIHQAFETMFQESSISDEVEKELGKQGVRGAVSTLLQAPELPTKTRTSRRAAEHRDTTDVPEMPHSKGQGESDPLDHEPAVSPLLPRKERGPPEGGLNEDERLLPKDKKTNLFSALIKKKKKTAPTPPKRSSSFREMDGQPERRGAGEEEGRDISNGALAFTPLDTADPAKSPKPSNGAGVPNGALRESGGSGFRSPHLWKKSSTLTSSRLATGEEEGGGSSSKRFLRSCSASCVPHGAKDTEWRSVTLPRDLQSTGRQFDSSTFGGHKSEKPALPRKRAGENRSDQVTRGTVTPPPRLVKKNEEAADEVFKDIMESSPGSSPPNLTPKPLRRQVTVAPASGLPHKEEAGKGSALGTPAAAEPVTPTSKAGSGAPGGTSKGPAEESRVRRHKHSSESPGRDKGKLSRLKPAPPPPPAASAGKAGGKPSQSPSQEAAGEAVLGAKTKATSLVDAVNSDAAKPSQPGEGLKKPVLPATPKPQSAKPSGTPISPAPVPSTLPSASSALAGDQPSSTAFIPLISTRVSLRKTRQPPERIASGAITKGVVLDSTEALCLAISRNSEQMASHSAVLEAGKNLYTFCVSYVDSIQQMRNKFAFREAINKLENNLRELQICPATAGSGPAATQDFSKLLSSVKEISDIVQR

[4] = biological target: Platelet-derived growth factor receptor alpha (Homo sapiens) (UniProt P16234); test: Inhibition of recombinant TEL-fused PDGFR-alpha (unknown origin) expressed in mouse BAF3 cells assessed as growth inhibition after 72 hrs by CellTiter-Glo or CCK-8 assay; type: cell-based; in short: as §1
[5] = biological target: Platelet-derived growth factor receptor beta (Homo sapiens) (UniProt P09619); test: Inhibition of recombinant TEL-fused PDGFR-beta (unknown origin) expressed in mouse BAF3 cells assessed as growth inhibition after 72 hrs by CellTiter-Glo or CCK-8 assay; type: cell-based; in short: as §1
Platelet-derived growth factor receptor beta (Homo sapiens), sequence (P09619 whole entry, the tested form may be a part): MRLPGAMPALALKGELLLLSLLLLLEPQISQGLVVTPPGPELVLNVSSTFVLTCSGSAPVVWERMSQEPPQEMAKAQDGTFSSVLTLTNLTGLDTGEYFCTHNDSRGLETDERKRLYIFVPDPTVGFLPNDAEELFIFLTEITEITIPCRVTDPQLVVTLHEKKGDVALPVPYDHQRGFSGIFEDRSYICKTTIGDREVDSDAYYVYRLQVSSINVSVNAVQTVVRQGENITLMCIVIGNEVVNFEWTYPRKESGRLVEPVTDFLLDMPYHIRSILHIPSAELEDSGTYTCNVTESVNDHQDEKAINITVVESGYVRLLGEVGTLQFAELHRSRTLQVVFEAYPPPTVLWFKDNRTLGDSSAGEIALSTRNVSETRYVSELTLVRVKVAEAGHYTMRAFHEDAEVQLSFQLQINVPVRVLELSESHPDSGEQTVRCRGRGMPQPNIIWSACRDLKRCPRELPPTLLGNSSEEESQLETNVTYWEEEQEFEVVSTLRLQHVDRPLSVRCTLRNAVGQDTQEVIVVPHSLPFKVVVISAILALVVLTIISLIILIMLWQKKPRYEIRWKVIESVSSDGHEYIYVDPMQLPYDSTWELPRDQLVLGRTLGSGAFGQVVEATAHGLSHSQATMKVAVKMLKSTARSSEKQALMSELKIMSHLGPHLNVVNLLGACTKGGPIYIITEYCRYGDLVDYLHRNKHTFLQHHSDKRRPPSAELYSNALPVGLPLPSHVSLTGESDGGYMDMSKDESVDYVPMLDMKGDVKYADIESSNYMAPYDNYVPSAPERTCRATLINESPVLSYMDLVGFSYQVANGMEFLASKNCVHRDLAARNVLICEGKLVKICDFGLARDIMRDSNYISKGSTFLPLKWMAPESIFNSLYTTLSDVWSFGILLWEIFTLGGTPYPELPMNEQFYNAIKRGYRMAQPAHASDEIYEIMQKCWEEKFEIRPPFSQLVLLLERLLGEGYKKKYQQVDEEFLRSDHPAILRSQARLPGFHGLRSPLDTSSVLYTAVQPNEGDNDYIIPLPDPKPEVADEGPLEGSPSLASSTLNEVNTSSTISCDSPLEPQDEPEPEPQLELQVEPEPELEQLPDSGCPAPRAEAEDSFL

[6] = biological target: Receptor-type tyrosine-protein kinase FLT3 (Homo sapiens) (UniProt P36888); test: Inhibition of recombinant TEL-fused FLT3 (unknown origin) expressed in mouse BAF3 cells assessed as growth inhibition after 72 hrs by CellTiter-Glo or CCK-8 assay; type: cell-based; in short: as §1
[7] = biological target: Epidermal growth factor receptor (Homo sapiens) (UniProt P00533); test: Inhibition of recombinant TEL-fused EGFR (unknown origin) expressed in mouse BAF3 cells assessed as growth inhibition after 72 hrs by CellTiter-Glo or CCK-8 assay; type: cell-based; in short: as §1
Epidermal growth factor receptor (Homo sapiens), sequence (P00533 whole entry, the tested form may be a part): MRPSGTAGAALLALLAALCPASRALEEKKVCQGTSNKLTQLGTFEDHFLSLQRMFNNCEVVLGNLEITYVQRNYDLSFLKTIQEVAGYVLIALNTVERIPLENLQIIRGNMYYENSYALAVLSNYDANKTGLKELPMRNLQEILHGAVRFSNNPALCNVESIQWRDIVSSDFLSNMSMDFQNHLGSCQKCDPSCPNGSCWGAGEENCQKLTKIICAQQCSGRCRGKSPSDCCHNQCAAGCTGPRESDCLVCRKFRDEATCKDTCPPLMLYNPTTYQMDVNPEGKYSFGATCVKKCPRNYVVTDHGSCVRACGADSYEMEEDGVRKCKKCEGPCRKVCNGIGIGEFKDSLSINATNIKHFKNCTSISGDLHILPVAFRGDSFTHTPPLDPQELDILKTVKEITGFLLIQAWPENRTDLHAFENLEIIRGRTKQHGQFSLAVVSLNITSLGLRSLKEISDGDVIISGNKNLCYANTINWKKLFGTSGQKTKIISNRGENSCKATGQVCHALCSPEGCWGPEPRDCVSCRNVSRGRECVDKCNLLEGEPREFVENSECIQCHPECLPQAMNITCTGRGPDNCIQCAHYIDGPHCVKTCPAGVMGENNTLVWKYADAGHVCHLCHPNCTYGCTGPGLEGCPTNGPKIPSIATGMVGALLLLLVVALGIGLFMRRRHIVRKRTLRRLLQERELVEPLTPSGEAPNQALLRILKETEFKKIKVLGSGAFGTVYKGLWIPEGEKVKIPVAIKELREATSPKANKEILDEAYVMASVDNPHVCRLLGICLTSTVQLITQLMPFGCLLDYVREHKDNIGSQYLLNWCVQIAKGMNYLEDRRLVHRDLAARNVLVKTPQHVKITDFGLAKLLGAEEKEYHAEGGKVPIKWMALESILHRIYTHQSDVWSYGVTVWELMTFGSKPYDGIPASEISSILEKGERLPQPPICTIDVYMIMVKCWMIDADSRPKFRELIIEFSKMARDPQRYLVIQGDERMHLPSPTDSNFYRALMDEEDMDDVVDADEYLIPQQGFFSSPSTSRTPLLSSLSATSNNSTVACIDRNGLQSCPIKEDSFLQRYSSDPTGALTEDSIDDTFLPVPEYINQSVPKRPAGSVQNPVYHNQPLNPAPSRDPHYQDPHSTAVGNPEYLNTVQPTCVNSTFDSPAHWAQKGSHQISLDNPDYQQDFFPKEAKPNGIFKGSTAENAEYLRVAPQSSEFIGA

[8] = biological target: T1, Tyrosine-protein kinase JAK3 (Homo sapiens) (UniProt P52333); test: Inhibition of recombinant TEL-fused JAK3 (unknown origin) expressed in mouse BAF3 cells assessed as growth inhibition after 72 hrs by CellTiter-Glo or CCK-8 assay; type: cell-based; in short: as §1
T1 sequence (whole entry): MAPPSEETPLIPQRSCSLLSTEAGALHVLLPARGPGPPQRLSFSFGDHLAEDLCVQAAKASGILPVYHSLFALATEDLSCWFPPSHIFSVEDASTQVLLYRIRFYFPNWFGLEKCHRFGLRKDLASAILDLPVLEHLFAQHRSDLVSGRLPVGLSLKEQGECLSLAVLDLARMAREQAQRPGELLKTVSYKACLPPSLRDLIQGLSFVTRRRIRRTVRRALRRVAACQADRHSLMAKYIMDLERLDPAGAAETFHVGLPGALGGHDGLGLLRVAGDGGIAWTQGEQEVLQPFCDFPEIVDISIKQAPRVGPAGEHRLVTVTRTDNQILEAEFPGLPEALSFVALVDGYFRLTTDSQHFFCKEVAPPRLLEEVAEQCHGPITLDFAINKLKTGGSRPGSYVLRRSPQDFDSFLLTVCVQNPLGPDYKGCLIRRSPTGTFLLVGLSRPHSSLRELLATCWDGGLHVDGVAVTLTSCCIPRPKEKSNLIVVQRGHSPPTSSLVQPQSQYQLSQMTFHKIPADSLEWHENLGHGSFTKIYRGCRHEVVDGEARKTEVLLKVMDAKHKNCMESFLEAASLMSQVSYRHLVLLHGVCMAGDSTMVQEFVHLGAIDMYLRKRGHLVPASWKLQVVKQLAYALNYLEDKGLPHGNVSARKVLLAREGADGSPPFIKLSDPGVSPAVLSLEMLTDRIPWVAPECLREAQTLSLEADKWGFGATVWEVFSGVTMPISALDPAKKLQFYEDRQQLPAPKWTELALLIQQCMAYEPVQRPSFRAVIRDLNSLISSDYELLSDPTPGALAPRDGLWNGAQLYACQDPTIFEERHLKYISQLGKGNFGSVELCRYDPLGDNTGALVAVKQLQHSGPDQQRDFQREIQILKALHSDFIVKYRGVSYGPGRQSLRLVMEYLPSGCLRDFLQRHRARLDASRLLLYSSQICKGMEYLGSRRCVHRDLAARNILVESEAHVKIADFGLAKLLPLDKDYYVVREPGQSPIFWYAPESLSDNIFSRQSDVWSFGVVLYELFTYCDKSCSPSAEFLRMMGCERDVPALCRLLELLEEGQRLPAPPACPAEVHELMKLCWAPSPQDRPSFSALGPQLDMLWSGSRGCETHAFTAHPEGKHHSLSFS

[9] = biological target: Tyrosine-protein kinase BTK (Homo sapiens, UniProt Q06187); test: Inhibition of full-length recombinant human His-tagged BTK expressed in baculovirus expression system using Poly(4:1 Glu, Tyr) as substrate after 1 hr by ADP-Glo kinase assay
[10] = biological target: Mitogen-activated protein kinase 14 (Homo sapiens, UniProt Q16539); test: Inhibition of full-length recombinant human GST-tagged p38alpha expressed in Escherichia coli by Z'-LYTE assay
[11] = biological target: Epithelial discoidin domain-containing receptor 1 (Homo sapiens, UniProt Q08345); test: Inhibition of human GST-tagged DDR1 catalytic domain expressed in baculovirus expression system by LanthaScreen assay
[12] = biological target: T2, Cytoplasmic tyrosine-protein kinase BMX (Homo sapiens) (UniProt P51813)
T2 sequence (whole entry): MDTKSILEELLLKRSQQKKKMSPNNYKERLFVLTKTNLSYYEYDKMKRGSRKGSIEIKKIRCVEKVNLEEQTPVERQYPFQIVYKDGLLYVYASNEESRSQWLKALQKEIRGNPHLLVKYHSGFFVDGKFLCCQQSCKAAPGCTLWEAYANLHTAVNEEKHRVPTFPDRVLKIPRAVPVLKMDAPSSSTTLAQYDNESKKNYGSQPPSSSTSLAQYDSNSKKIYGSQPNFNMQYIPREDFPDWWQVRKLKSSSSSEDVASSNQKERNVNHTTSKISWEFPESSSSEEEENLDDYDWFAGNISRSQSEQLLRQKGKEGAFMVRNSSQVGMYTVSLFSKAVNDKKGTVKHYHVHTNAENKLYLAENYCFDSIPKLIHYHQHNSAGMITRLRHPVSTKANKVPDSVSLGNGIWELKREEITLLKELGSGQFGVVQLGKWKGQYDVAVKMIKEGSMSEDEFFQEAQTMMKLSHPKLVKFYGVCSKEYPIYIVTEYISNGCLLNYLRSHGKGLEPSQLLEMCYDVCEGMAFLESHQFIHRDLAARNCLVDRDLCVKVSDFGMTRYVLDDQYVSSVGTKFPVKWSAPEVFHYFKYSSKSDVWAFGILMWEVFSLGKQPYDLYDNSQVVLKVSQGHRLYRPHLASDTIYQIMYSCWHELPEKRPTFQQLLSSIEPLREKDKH

[13] = biological target: Tyrosine-protein kinase Blk (Homo sapiens) (UniProt P51451); test: Inhibition of recombinant TEL-fused BLK (unknown origin) expressed in mouse BAF3 cells assessed as growth inhibition after 72 hrs by CellTiter-Glo or CCK-8 assay; type: cell-based; in short: as §1
Tyrosine-protein kinase Blk (Homo sapiens), sequence (P51451 2-505 limits assumed): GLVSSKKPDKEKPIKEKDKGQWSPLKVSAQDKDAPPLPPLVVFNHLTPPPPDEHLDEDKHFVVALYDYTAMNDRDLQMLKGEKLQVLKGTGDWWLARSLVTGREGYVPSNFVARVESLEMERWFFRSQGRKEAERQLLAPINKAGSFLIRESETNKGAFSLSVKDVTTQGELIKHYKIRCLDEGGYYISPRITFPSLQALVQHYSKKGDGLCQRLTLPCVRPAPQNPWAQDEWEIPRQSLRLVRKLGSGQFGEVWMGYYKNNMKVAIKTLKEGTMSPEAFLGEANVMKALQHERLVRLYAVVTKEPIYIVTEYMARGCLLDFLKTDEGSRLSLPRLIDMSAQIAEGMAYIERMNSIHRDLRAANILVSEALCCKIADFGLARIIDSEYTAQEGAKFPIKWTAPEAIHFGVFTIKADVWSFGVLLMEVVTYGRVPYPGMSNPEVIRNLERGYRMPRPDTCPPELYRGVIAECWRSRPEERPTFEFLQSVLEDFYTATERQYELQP

Row | GI50 [2] [nM] | GI50 [3] [nM] | GI50 [4] [nM] | GI50 [5] [nM] | GI50 [6] [nM] | GI50 [7] [nM] | GI50 [8] [nM] | pIC50 [9] | pIC50 [10] | pIC50 [11] | GI50 [12] [nM] | GI50 [13] [nM] | SMILES | GI50 at 72 h [1] [nM]
1 | 2800 | 2510 | 370 | 790 | > 10000 | > 10000 | > 10000 | < 5.00 | 7.05 | 6.67 | 610 | – | CCC(=O)Nc1cc(Nc2ncc(C(=O)Nc3cc(NC(=O)c4cc(OC)c(OC)c(OC)c4)ccc3C)c(NC)n2)ccc1C | > 10000
2 | 380 | 118 | 99 | 130 | > 10000 | > 10000 | > 10000 | – | – | – | 13 | 5900 | C=CC(=O)Nc1cc(Nc2ncc(C(=O)Nc3cc(NC(=O)c4cccc(C(F)(F)F)c4)ccc3C)c(NC)n2)ccc1C | > 10000
3 | 170 | 44 | 45 | 59 | 8600 | > 10000 | 8300 | – | – | – | 85 | 6500 | CCC(=O)Nc1cc(Nc2ncc(C(=O)Nc3cc(NC(=O)c4cccc(C(F)(F)F)c4)ccc3C)c(NC)n2)ccc1C | > 10000
